Data: ChEMBL document CHEMBL1155277, “Synthesis of new 4-isopropylthiazole hydrazide analogs and some derived clubbed triazole, oxadiazole ring systems--a novel class of potential antibacterial, antifungal and antitubercular agents” (Eur J Med Chem, 2009)
Converted amounts (≈) assume the structure as drawn.

What was measured:
Staphylococcus aureus = experiment: Antimicrobial activity against Staphylococcus aureus ATCC 11632 after 24 hrs by broth microdilution method; type: functional; details: ATCC 11632, 24 h
In short: (§1)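 Broth microdilution in tubes. Compounds were dissolved at 10 mg in 1 mL DMSO and diluted in Mueller-Hinton Broth for bacteria or Sabouraud Liquid Medium for yeasts and A. niger. Final concentrations were 1–500 µg/mL (1, 2, 4, 8, 16, 31.25, 62.5, 125, 250, 500), with DMSO at most 1% v/v. Inoculum was 10^5 cfu/mL, incubated at 37 °C for 24 h. MIC was the lowest concentration giving complete growth inhibition. Media and media-plus-DMSO served as growth controls.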

Enterococcus faecalis = experiment: Antimicrobial activity against Streptococcus faecalis ATCC 14506 after 24 hrs by broth microdilution method; type: functional; details: ATCC 14506, 24 h; in short: as §1
Bacillus subtilis = experiment: Antimicrobial activity against Bacillus subtilis ATCC 60511 after 24 hrs by broth microdilution method; type: functional; details: ATCC 60511, 24 h; in short: as §1
Klebsiella pneumoniae = experiment: Antimicrobial activity against Klebsiella pneumoniae ATCC 10031 after 24 hrs by broth microdilution method; type: functional; details: ATCC 10031, 24 h; in short: as §1
Escherichia coli = experiment: Antimicrobial activity against Escherichia […] after 24 hrs by broth microdilution method; type: functional; in short: as §1
Pseudomonas aeruginosa = experiment: Antimicrobial activity against Pseudomonas aeruginosa ATCC 10145 after 24 hrs by broth microdilution method; type: functional; details: ATCC 10145, 24 h; in short: as §1
Saccharomyces cerevisiae = experiment: Antimicrobial activity against Saccharomyces cerevisiae ATCC 9763 after 24 hrs by broth microdilution method; type: functional; details: ATCC 9763, 24 h; in short: as §1
Candida tropicalis = experiment: Antimicrobial activity against Candida tropicalis ATCC 1369 after 24 hrs by broth microdilution method; type: functional; details: ATCC 1369, 24 h; in short: as §1
Aspergillus niger = experiment: Antimicrobial activity against Aspergillus niger ATCC 6275 after 24 hrs by broth microdilution method; type: functional; details: ATCC 6275, 24 h; in short: as §1
[1] = system: Mycobacterium tuberculosis; experiment: Antitubercular activity against Mycobacterium tuberculosis H37Rv after 21 days by broth dilution assay; type: functional; details: 504 h
In short: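 H37Rv frozen stock in Middlebrook 7H9 broth with 10% albumin-dextrose-catalase and 0.2% glycerol, thawed and diluted to 10⁵ cfu mL⁻¹. Compounds dissolved in DMSO, diluted in broth (final DMSO 1.3%). U-tubes inoculated, incubated 37 °C for 21 days. Growth scored visually against drug-free and inoculum-free controls and isoniazid. MIC = lowest concentration inhibiting […] of starting population.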

A549 = experiment: Cytotoxicity against human A549 cell at 250 uM by MTT assay; type: cell-based; details: a549, 250 µM
In short: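 A549 lung adenocarcinoma cells were grown with 10% and 0.2% FBS. Compounds were held as 10 mM DMSO stocks and diluted in culture medium; cells were treated at 250 µM. Viability was read by MTT reduction against untreated cells and a DMSO vehicle control. The work was done as two experiments, each with triplicate readings.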

SMILES	MIC (Staphylococcus aureus) [mg/L]	MIC (Enterococcus faecalis) [mg/L]	MIC (Bacillus subtilis) [mg/L]	MIC (Klebsiella pneumoniae) [mg/L]	MIC (Escherichia coli) [mg/L]	MIC (Pseudomonas aeruginosa) [mg/L]	MIC (Saccharomyces cerevisiae) [mg/L]	MIC (Candida tropicalis) [mg/L]	MIC (Aspergillus niger) [mg/L]	MIC [1] [mg/L]	Activity (A549)
CC(=O)N1N=C(c2nc(C(C)C)cs2)OC1c1ccccc1 (stereo unspecified)	125 (≈ 396 µM)	62.5 (≈ 198 µM)	31.2 (≈ 99.1 µM)	62.5 (≈ 198 µM)	62.5 (≈ 198 µM)	16 (≈ 50.7 µM)	31.2 (≈ 99.1 µM)	16 (≈ 50.7 µM)	16 (≈ 50.7 µM)	31.2 (≈ 99.1 µM)	–
CC(C)=NNC(=O)c1nc(C(C)C)cs1	250 (≈ 1110 µM)	125 (≈ 555 µM)	125 (≈ 555 µM)	125 (≈ 555 µM)	125 (≈ 555 µM)	125 (≈ 555 µM)	500 (≈ 2220 µM)	125 (≈ 555 µM)	500 (≈ 2220 µM)	125 (≈ 555 µM)	–
C/C(=N/NC(=O)c1nc(C(C)C)cs1)c1ccccc1	250 (≈ 870 µM)	250 (≈ 870 µM)	250 (≈ 870 µM)	125 (≈ 435 µM)	125 (≈ 435 µM)	250 (≈ 870 µM)	500 (≈ 1740 µM)	500 (≈ 1740 µM)	250 (≈ 870 µM)	125 (≈ 435 µM)	–
CC(=O)NNC(=O)c1nc(C(C)C)cs1	500 (≈ 2200 µM)	125 (≈ 550 µM)	250 (≈ 1100 µM)	125 (≈ 550 µM)	250 (≈ 1100 µM)	125 (≈ 550 µM)	500 (≈ 2200 µM)	125 (≈ 550 µM)	500 (≈ 2200 µM)	125 (≈ 550 µM)	–
CC(C)c1csc(C(=O)N/N=C/c2ccc([N+](=O)[O-])cc2)n1	125 (≈ 393 µM)	250 (≈ 785 µM)	125 (≈ 393 µM)	125 (≈ 393 µM)	31.2 (≈ 98.2 µM)	125 (≈ 393 µM)	125 (≈ 393 µM)	62.5 (≈ 196 µM)	31.2 (≈ 98.2 µM)	125 (≈ 393 µM)	–
CC(=O)N1N=C(c2nc(C(C)C)cs2)OC1c1ccc([N+](=O)[O-])cc1 (stereo unspecified)	125 (≈ 347 µM)	125 (≈ 347 µM)	250 (≈ 694 µM)	125 (≈ 347 µM)	250 (≈ 694 µM)	125 (≈ 347 µM)	500 (≈ 1390 µM)	125 (≈ 347 µM)	31.2 (≈ 86.7 µM)	62.5 (≈ 173 µM)	–
CC(=O)N1N=C(c2nc(C(C)C)cs2)OC1c1ccc(N(C)C)cc1 (stereo unspecified)	125 (≈ 349 µM)	125 (≈ 349 µM)	31.2 (≈ 87.2 µM)	31.2 (≈ 87.2 µM)	16 (≈ 44.6 µM)	16 (≈ 44.6 µM)	31.2 (≈ 87.2 µM)	31.2 (≈ 87.2 µM)	31.2 (≈ 87.2 µM)	62.5 (≈ 174 µM)	–
CC(C)c1csc(C(=O)N/N=C/c2cccc(Cl)c2Cl)n1	250 (≈ 730 µM)	31.2 (≈ 91.3 µM)	31.2 (≈ 91.3 µM)	31.2 (≈ 91.3 µM)	16 (≈ 46.7 µM)	31.2 (≈ 91.3 µM)	16 (≈ 46.7 µM)	31.2 (≈ 91.3 µM)	125 (≈ 365 µM)	125 (≈ 365 µM)	–
CC(=O)N1N=C(c2nc(C(C)C)cs2)OC1c1ccc(O)cc1 (stereo unspecified)	125 (≈ 377 µM)	31.2 (≈ 94.3 µM)	16 (≈ 48.3 µM)	31.2 (≈ 94.3 µM)	16 (≈ 48.3 µM)	31.2 (≈ 94.3 µM)	31.2 (≈ 94.3 µM)	16 (≈ 48.3 µM)	16 (≈ 48.3 µM)	31.2 (≈ 94.3 µM)	Active
CC(C)c1csc(C(=O)N/N=C/c2ccc(O)cc2)n1	125 (≈ 432 µM)	125 (≈ 432 µM)	125 (≈ 432 µM)	31.2 (≈ 108 µM)	31.2 (≈ 108 µM)	16 (≈ 55.3 µM)	31.2 (≈ 108 µM)	16 (≈ 55.3 µM)	31.2 (≈ 108 µM)	125 (≈ 432 µM)	–
C/C(=N/NC(=O)c1nc(C(C)C)cs1)c1ccc(Cl)cc1	125 (≈ 388 µM)	125 (≈ 388 µM)	31.2 (≈ 97.1 µM)	125 (≈ 388 µM)	125 (≈ 388 µM)	125 (≈ 388 µM)	125 (≈ 388 µM)	125 (≈ 388 µM)	125 (≈ 388 µM)	62.5 (≈ 194 µM)	–
C/C(=N/NC(=O)c1nc(C(C)C)cs1)c1ccc(C)cc1	250 (≈ 829 µM)	125 (≈ 415 µM)	250 (≈ 829 µM)	125 (≈ 415 µM)	250 (≈ 829 µM)	250 (≈ 829 µM)	125 (≈ 415 µM)	250 (≈ 829 µM)	500 (≈ 1660 µM)	125 (≈ 415 µM)	–
C/C(=N/NC(=O)c1nc(C(C)C)cs1)c1ccc([N+](=O)[O-])cc1	250 (≈ 752 µM)	250 (≈ 752 µM)	250 (≈ 752 µM)	250 (≈ 752 µM)	250 (≈ 752 µM)	250 (≈ 752 µM)	500 (≈ 1500 µM)	125 (≈ 376 µM)	125 (≈ 376 µM)	125 (≈ 376 µM)	–
